ChEMBL document CHEMBL2417474, “Synthesis, antiproliferative and anti-inflammatory activities of some novel 6-aryl-2-(p-(methanesulfonyl)phenyl)-4,5-dihydropyridazi-3(2H)-ones” (Eur J Med Chem, 2013)

Columns and labels:
Format in all cases: functional
[1] = test system: HL-60(TB); test: Growth inhibition of human HL-60(TB) cells after 48 hrs by sulforhodamine B assay; conditions: HL-60, 48 h; for CC50: read-out: LC50 (the source's name)
How it was run: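 Part of the NCI 60-cell-line panel. Cells were grown in 1640 medium with 5% fetal calf serum and 2 mM L-glutamine, then preincubated 24 h before compound was added. Compounds in DMSO were tested at five concentrations (100, 10, 1, 0.1, 0.01 µM) with 48 h continuous exposure. Read-out was SRB protein staining; GI50 is the concentration halving the net protein increase versus control.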

[2] = test system: MOLT-4; test: Growth inhibition of human MOLT4 cells assessed as cell growth at 10 uM after 48 hrs by sulforhodamine B assay; conditions: MOLT-4, 48 h, read-out: Activity
[3] = test system: SK-MEL-28; test: Growth inhibition of human SK-MEL-28 cells after 48 hrs by sulforhodamine B assay; conditions: SK-MEL-28, 48 h; for CC50: read-out: LC50 (the source's name)
How it was run: (§1)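 NCI 60-cell-line panel. Cells were grown in medium with 5% fetal calf serum and 2 mM L-glutamine, then preincubated 24 h in plates. Compounds were added from DMSO at five 10-fold concentrations from 100 to 0.01 µM and left on cells continuously for 48 h. Cell growth was read by sulforhodamine B protein stain. GI50 is the concentration that halves net protein increase relative to control cells.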

[4] = test system: RXF 393; test: Growth inhibition of human RXF393 cells assessed as cell growth at 10 uM after 48 hrs by sulforhodamine B assay; conditions: RXF 393, 48 h, read-out: Activity
[5] = test system: TK-10; test: Growth inhibition of human TK10 cells assessed as cell growth at 10 uM after 48 hrs by sulforhodamine B assay; conditions: TK-10, 48 h, read-out: Activity
How it was run: (§2)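 Single-dose NCI screen. Tumor lines were cultured in medium with 5% fetal calf serum and 2 mM L-glutamine, preincubated 24 h, then given compound in DMSO. After 48 h continuous exposure, cell growth was estimated by sulforhodamine B protein assay.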

[6] = test system: OVCAR-3; test: Growth inhibition of human OVCAR3 cells assessed as cell growth at 10 uM after 48 hrs by sulforhodamine B assay; conditions: OVCAR-3, 48 h, read-out: Activity
[7] = test system: ACHN; test: Growth inhibition of human ACHN cells assessed as cell growth at 10 uM after 48 hrs by sulforhodamine B assay; conditions: read-out: Activity
[8] = test system: LOX IMVI; test: Growth inhibition of human LOXIMVI cells assessed as cell growth at 10 uM after 48 hrs by sulforhodamine B assay; conditions: read-out: Activity
[9] = Growth inhibition of human HCC2998 cells assessed as cell growth at 10 uM after 48 hrs by sulforhodamine B assay; conditions: HCC 2998, 48 h, read-out: Activity
[10] = test system: SF-268; test: Growth inhibition of human SF268 cells assessed as cell growth at 10 uM after 48 hrs by sulforhodamine B assay; conditions: SF-268, 48 h, read-out: Activity
[11] = test system: SW-620; test: Growth inhibition of human SW620 cells assessed as cell growth at 10 uM after 48 hrs by sulforhodamine B assay; conditions: SW-620, 48 h, read-out: Activity; how it was run: as §2
[12] = test system: BT-549; test: Growth inhibition of human BT549 cells assessed as cell growth at 10 uM after 48 hrs by sulforhodamine B assay; conditions: BT-549, 48 h, read-out: Activity
[13] = test system: SF-295; test: Growth inhibition of human SF295 cells after 48 hrs by sulforhodamine B assay; conditions: SF-295, 48 h; how it was run: as §1
[14] = test system: RXF 393; test: Growth inhibition of human RXF393 cells after 48 hrs by sulforhodamine B assay; conditions: RXF 393, 48 h; how it was run: as §1
[15] = test system: OVCAR-4; test: Growth inhibition of human OVCAR4 cells after 48 hrs by sulforhodamine B assay; conditions: OVCAR-4, 48 h; how it was run: as §1
[16] = test system: MCF7; test: Growth inhibition of human MCF7 cells assessed as cell growth at 10 uM after 48 hrs by sulforhodamine B assay; conditions: MCF7, 48 h, read-out: Activity
[17] = test system: 786-0; test: Growth inhibition of human 786-0 cells after 48 hrs by sulforhodamine B assay; conditions: 786-0, 48 h
How it was run: (§3)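 NCI 60-cell-line panel grown in RPMI-type medium with 5% fetal calf serum and 2 mM L-glutamine. Cells preincubated 24 h, then exposed continuously for 48 h to compound in DMSO at 10^-4 to 10^-8 M (five 10-fold levels). Growth read by SRB protein stain. GI50 is the concentration giving a 50% reduction in net protein increase relative to control cells.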

[18] = test system: PC-3; test: Growth inhibition of human PC3 cells after 48 hrs by sulforhodamine B assay; conditions: PC-3, 48 h; how it was run: as §1
[19] = test system: UACC-62; test: Growth inhibition of human UACC62 cells after 48 hrs by sulforhodamine B assay; conditions: UACC-62, 48 h
How it was run: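 NCI 60-line panel. Cells were grown in medium with 5% fetal calf serum and 2 mM L-glutamine and preincubated 24 h in plates. Compound in DMSO was added at 10^-4 to 10^-8 M (five 10-fold levels), with continuous exposure for 48 h. Growth was read by SRB protein staining. GI50 is the concentration giving 50% reduction in net protein increase versus control cells.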

[20] = test system: OVCAR-8; test: Growth inhibition of human OVCAR8 cells assessed as cell growth at 10 uM after 48 hrs by sulforhodamine B assay; conditions: OVCAR-8, 48 h, read-out: Activity
[21] = test system: KM12; test: Growth inhibition of human KM12 cells after 48 hrs by sulforhodamine B assay; conditions: KM12, 48 h; how it was run: as §3
[22] = test system: SNB-75; test: Growth inhibition of human SNB75 cells after 48 hrs by sulforhodamine B assay; conditions: SNB-75, 48 h; for CC50: read-out: LC50 (the source's name); how it was run: as §1
[23] = test system: MDA-MB-435; test: Growth inhibition of human MDA-MB-435 cells after 48 hrs by sulforhodamine B assay; conditions: MDA-MB-435, 48 h; how it was run: as §1
[24] = test system: SR; test: Growth inhibition of human SR cells assessed as cell growth at 10 uM after 48 hrs by sulforhodamine B assay; conditions: read-out: Activity; how it was run: as §2
[25] = test system: NCI-H522; test: Growth inhibition of human NCI-H522 cells assessed as cell growth at 10 uM after 48 hrs by sulforhodamine B assay; conditions: NCI-H522, 48 h, read-out: Activity
[26] = Growth inhibition of human EKVX cells after 48 hrs by sulforhodamine B assay; conditions: for CC50: read-out: LC50 (the source's name); how it was run: as §3
[27] = test system: UO-31; test: Growth inhibition of human UO31 cells assessed as cell growth at 10 uM after 48 hrs by sulforhodamine B assay; conditions: UO-31, 48 h, read-out: Activity; how it was run: as §2
[28] = test system: HCT-116; test: Growth inhibition of human HCT116 cells after 48 hrs by sulforhodamine B assay; conditions: HCT-116, 48 h; how it was run: as §3

For `Cc1cc(O)ccc1C1=NN(c2ccc(S(C)(=O)=O)cc2)C(=O)CC1`, the GI50 [1] was 3.52 µM, the TGI [1] was 48.4 µM and the CC50 [1] was > 100 µM. For the same compound, the growth at 10 µM [2] was 52.7%, the GI50 [3] was 9.56 µM and the TGI [3] was > 100 µM. The CC50 [3] was > 100 µM, the growth at 10 µM [4] was 81.2% and the growth at 10 µM [5] was 105%. For the same compound, the growth at 10 µM [6] was 65.1%, the growth at 10 µM [7] was 79.7% and the growth at 10 µM [8] was 67.5%. The growth at 10 µM [9] was 78.6%, the growth at 10 µM [10] was 80.3% and the growth at 10 µM [11] was 46.6%. For the same compound, the growth at 10 µM [12] was 58.2%, the GI50 [13] was 2.87 µM and the LC50 (concentration killing 50% of cells present at start) [13] was > 100 µM. For the same compound, the TGI [13] was 12.4 µM, the GI50 [14] was 12.8 µM and the LC50 (50% lethal concentration) [14] was > 100 µM. The TGI [14] was > 100 µM, the GI50 [15] was 76.9 µM and the LC50 [15] was > 100 µM. The TGI [15] was > 100 µM, the growth at 10 µM [16] was 82.8% and the GI50 [17] was 92.5 µM. For the same compound, the LC50 [17] was > 100 µM, the TGI [17] was > 100 µM and the GI50 [18] was 14.8 µM. The LC50 [18] was > 100 µM, the TGI [18] was > 100 µM and the GI50 [19] was 4 µM. The LC50 (50% net cell kill concentration) [19] was > 100 µM, the TGI [19] was > 100 µM and the growth at 10 µM [20] was 92.3%. For the same compound, the GI50 [21] was 4.22 µM, the LC50 [21] was > 100 µM and the TGI [21] was > 100 µM. For the same compound, the GI50 [22] was 5.53 µM, the TGI [22] was > 75.2 µM and the CC50 [22] was > 100 µM. For the same compound, the GI50 [23] was 1.28 µM, the LC50 (concentration killing 50% of starting cells) [23] was > 100 µM and the TGI [23] was 5.83 µM. It also gave a growth at 10 µM [24] of 12.3%, a growth at 10 µM [25] of 2.39% and a GI50 [26] of 57.9 µM. The TGI [26] was > 100 µM, the CC50 [26] was > 100 µM and the growth at 10 µM [27] was 48.8%. The GI50 [28] was 3.78 µM, the LC50 (concentration killing 50% of cells) [28] was > 100 µM and the TGI [28] was > 100 µM.
With `Cc1ccc(C2=NN(c3ccc(S(C)(=O)=O)cc3)C(=O)CC2)cc1` the GI50 [1] was 0.4 µM, the TGI [1] was 2.58 µM and the CC50 [1] was > 100 µM. For the same compound, the growth at 10 µM [2] was 20.1%, the GI50 [3] was 0.66 µM and the TGI [3] was > 100 µM. The CC50 [3] was > 100 µM, the growth at 10 µM [4] was 15.4% and the growth at 10 µM [5] was 67%. It also gave a growth at 10 µM [6] of -14.7%, a growth at 10 µM [7] of 54.5% and a growth at 10 µM [8] of 33.7%. It also gave a growth at 10 µM [9] of 47.2%, a growth at 10 µM [10] of 55.2% and a growth at 10 µM [11] of 8.58%. The growth at 10 µM [12] was 11.3%, the GI50 [13] was 0.4 µM and the LC50 (concentration killing 50% of cells present at start) [13] was > 100 µM. For the same compound, the TGI [13] was 5.36 µM, the GI50 [14] was 0.63 µM and the LC50 (50% lethal concentration) [14] was > 100 µM. The TGI [14] was 6.8 µM, the GI50 [15] was > 100 µM and the LC50 [15] was > 100 µM. For the same compound, the TGI [15] was > 100 µM, the growth at 10 µM [16] was 16.2% and the GI50 [17] was 5.78 µM. For the same compound, the LC50 [17] was > 100 µM, the TGI [17] was > 100 µM and the GI50 [18] was 1.43 µM. The LC50 [18] was > 100 µM, the TGI [18] was > 100 µM and the GI50 [19] was 0.46 µM. The LC50 (50% net cell kill concentration) [19] was > 100 µM, the TGI [19] was > 100 µM and the growth at 10 µM [20] was 31.8%. The GI50 [21] was 0.44 µM, the LC50 [21] was > 100 µM and the TGI [21] was > 100 µM. For the same compound, the GI50 [22] was 0.54 µM, the TGI [22] was > 9.25 µM and the CC50 [22] was > 100 µM. For the same compound, the GI50 [23] was 0.12 µM, the LC50 (concentration killing 50% of starting cells) [23] was > 100 µM and the TGI [23] was 0.39 µM. The growth at 10 µM [24] was 4.47%, the growth at 10 µM [25] was 12.8% and the GI50 [26] was 3.02 µM. For the same compound, the TGI [26] was > 100 µM, the CC50 [26] was > 100 µM and the growth at 10 µM [27] was 41.1%. The GI50 [28] was 0.41 µM, the LC50 (concentration killing 50% of cells) [28] was > 100 µM and the TGI [28] was > 100 µM.
